Laboratory results from ChEMBL document CHEMBL3124932, “Design, synthesis and evaluation of genistein-O-alkylbenzylamines as potential multifunctional agents for the treatment of Alzheimer's disease” (Eur J Med Chem, 2014).

What was measured:
[1] = biological target: T1, Acetylcholinesterase (Electrophorus electricus, UniProt O42275); experiment: Inhibition of electric eel AchE using acetylthiocholine iodide as substrate after 15 mins by Ellman's method
[2] = test system: Mus musculus; experiment: Cognition enhancing effect against scopolamine-induced memory deficit in po dosed Kunming mouse assessed as increase in latency time administered 1 hr before training followed by scopolamine challenge for 7 days measured after 24 hrs by step-down passive avoidance test; type: functional, organism-based
Method in brief: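 Kunming mice, six weeks old, 18–22 g, either sex, n=10 per group. Oral dosing at 2, 6, 18 or 3, 9, 27 mg/kg in vegetable oil, 1 h before training; vehicle as negative control. Scopolamine (3 mg/kg i.p., in saline) given 30 min later. Behavioural testing after 7 days of treatment. Step-down training used a 0.5 mA, 2 s foot shock. Latency measured 24 h later, cut-off 300 s; mean ± SEM.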

[3] = biological target: Acetylcholinesterase (Homo sapiens, UniProt P22303); experiment: Inhibition of human erythrocytes AchE using acetylthiocholine iodide as substrate after 15 mins by Ellman's method
[4] = Antioxidant activity assessed as trolox equivalent of APPH-induced radical scavenging activity at 1 to 10 uM preincubated for 15 mins followed by AAPH challenge measured every minute for 90 minutes by ORAC fluorescence assay; type: functional
Method in brief: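 ORAC-FL in phosphate buffer pH 7.4. Samples (1–10 µM) preincubated with fluorescein (150 nM final) 15 min at 37 °C, then AAPH (12 mM final) added. Fluorescence (ex 485/em 535 nm) read each minute for 90 min. Net AUC over blank converted to Trolox equivalents using a 1–8 µM Trolox curve. Duplicates, at least 3 independent assays.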

[5] = biological target: T1, Acetylcholinesterase; experiment: Mixed-type inhibition of electric eel AchE using acetylthiocholine as substrate after 15 mins by Lineweaver-Burk plot analysis
Method in brief: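 Purified eel AChE in 0.1 M phosphate pH 8.0 with DTNB. Three inhibitor concentrations preincubated with enzyme 15 min at 37 °C, then acetylthiocholine added at varied concentrations. Hydrolysis followed at 412 nm, with no-inhibitor controls. Lineweaver-Burk plots fitted by weighted least squares; slopes replotted against inhibitor concentration, Ki taken as the negative x-intercept.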

[6] = biological target: Amyloid-beta precursor protein (Homo sapiens) (UniProt P05067); experiment: Inhibition of Cu2+-induced amyloid beta (1 to 42) (unknown origin) aggregation after 24 hrs by thioflavin T fluorescence method
Method in brief: (§1)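 Aβ1-42 (25 µM final, HFIP-pretreated) with an equimolar amount of Cu2+ (25 µM) in HEPES pH 6.6 with 150 mM NaCl. Incubated with or without compound (10–35 µM final) 24 h at 37 °C. ThT in glycine-NaOH pH 8.5 added, fluorescence ex 446/em 490 nm. DMSO 12.5% final. Percent inhibition relative to no-inhibitor wells; triplicate, mean of 3 independent experiments.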

[7] = biological target: Amyloid-beta precursor protein (Homo sapiens) (UniProt P05067); experiment: Inhibition of self-induced amyloid beta (1 to 42) (unknown origin) aggregation after 24 hrs by thioflavin T fluorescence method
Method in brief: (§2)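 HFIP-pretreated Aβ1-42 (25 µM final) incubated with compound (10–50 µM) in 50 mM phosphate pH 7.4 for 24 h at 37 °C, wells sealed. ThT in glycine-NaOH pH 8.5 added; fluorescence ex 446/em 490 nm. DMSO 12.5% final. Percent inhibition relative to peptide without inhibitor; triplicate, mean of 3 independent experiments.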

[8] = biological target: T2, Acetylcholinesterase (Rattus norvegicus, UniProt P37136); experiment: Inhibition of rat cortex homogenate AchE using acetylthiocholine iodide as substrate after 15 mins by Ellman's method
T2 sequence (P37136 whole entry): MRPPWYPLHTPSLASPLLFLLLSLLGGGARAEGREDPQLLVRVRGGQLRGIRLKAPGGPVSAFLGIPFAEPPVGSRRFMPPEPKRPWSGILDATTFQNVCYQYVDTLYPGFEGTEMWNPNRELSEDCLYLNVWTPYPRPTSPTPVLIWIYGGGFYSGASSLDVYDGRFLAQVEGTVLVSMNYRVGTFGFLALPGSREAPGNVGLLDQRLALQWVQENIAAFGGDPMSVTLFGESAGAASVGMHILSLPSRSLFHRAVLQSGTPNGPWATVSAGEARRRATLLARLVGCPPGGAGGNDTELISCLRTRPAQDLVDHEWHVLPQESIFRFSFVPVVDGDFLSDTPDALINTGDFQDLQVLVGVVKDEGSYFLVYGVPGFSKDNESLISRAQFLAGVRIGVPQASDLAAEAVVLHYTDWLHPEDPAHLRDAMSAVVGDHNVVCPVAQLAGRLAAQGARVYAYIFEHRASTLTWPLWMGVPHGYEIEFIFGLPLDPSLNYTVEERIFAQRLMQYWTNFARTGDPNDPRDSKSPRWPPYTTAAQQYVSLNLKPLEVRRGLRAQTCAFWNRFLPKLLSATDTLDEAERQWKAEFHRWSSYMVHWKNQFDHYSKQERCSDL

[9] = biological target: Amyloid-beta precursor protein (Homo sapiens) (UniProt P05067); experiment: Induction of amyloid beta (1 to 42) (unknown origin) disaggregation assessed as reduction of Cu2+-induced amyloid beta fibril formation at 25 uM after 24 hrs by thioflavin T fluorescence method; parameters: scale not given: the % may be the effect or the level left
Method in brief: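 Aβ1-42 (25 µM final, HFIP-pretreated) and Cu2+ (25 µM) in HEPES pH 6.6 with 150 mM NaCl, incubated 24 h at 37 °C. Test compound (25 µM final) then added for a further 24 h at 37 °C, wells sealed. Read by ThT in glycine-NaOH pH 8.5 (ex 446/em 490 nm). DMSO 12.5% final; triplicate.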

[10] = biological target: Amyloid-beta precursor protein (Homo sapiens) (UniProt P05067); experiment: Inhibition of Cu2+-induced amyloid beta (1 to 42) (unknown origin) aggregation at 25 uM after 24 hrs by thioflavin T fluorescence method; method in brief: as §1
[11] = biological target: Amyloid-beta precursor protein (Homo sapiens) (UniProt P05067); experiment: Inhibition of self-induced amyloid beta (1 to 42) (unknown origin) aggregation at 25 uM after 24 hrs by thioflavin T fluorescence method; method in brief: as §2
[12] = biological target: Butyrylcholinesterase (Rattus norvegicus) (UniProt Q9JKC1); experiment: Inhibition of rat serum BuChE using butyrylthiocholine iodide as substrate at 50 uM after 15 mins by Ellman's method
Method in brief: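 Modified Ellman assay in phosphate buffer pH 7.4. Enzyme sources: AChE from 5% rat cortex homogenate, preincubated 5 min with iso-OMPA to block BuChE; BuChE from 25% rat serum. Substrates were acetylthiocholine or butyrylthiocholine iodide. Compounds incubated 15 min at 37 °C, then DTNB added; A405 read. IC50 derived; triplicate, 3 independent experiments; "no active" means under 5% inhibition at 50 µM.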

Sequence of Amyloid-beta precursor protein (Homo sapiens) (P05067 whole entry): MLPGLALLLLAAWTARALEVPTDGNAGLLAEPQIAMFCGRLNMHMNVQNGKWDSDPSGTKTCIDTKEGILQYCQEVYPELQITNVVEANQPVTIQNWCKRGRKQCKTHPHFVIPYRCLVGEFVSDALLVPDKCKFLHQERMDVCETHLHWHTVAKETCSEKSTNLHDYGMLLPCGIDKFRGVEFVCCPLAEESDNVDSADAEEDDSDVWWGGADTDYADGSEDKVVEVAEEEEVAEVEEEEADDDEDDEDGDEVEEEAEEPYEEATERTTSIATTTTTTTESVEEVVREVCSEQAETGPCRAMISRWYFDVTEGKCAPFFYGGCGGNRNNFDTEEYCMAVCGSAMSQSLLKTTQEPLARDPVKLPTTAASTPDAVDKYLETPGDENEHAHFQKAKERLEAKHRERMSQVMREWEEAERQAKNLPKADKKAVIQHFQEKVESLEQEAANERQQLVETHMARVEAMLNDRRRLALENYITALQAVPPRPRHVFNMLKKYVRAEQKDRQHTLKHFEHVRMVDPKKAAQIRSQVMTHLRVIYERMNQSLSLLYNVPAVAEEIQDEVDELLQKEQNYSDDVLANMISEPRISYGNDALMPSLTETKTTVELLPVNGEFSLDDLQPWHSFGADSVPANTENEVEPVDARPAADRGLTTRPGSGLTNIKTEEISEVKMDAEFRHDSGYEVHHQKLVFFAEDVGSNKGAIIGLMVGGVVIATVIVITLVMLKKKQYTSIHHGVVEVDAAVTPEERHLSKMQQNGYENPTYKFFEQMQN
T1 sequence (O42275 whole entry): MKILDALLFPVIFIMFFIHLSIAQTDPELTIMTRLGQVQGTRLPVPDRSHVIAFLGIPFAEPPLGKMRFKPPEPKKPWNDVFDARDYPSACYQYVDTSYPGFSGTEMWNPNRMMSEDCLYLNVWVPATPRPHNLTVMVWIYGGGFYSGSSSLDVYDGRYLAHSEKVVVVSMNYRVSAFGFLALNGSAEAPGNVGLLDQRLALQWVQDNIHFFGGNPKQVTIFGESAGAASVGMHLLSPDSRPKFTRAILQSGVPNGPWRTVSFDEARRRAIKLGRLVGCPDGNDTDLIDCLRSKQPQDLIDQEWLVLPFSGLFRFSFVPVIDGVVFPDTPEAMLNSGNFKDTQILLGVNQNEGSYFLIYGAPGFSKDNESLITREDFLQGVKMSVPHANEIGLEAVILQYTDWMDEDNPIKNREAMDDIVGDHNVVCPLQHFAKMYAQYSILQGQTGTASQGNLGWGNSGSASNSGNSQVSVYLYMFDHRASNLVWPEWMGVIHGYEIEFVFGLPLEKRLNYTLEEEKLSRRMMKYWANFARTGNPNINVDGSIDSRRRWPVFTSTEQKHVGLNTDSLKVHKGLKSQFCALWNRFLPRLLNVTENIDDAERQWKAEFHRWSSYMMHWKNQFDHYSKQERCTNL
Sequence of Acetylcholinesterase (Homo sapiens, UniProt P22303) (P22303 whole entry): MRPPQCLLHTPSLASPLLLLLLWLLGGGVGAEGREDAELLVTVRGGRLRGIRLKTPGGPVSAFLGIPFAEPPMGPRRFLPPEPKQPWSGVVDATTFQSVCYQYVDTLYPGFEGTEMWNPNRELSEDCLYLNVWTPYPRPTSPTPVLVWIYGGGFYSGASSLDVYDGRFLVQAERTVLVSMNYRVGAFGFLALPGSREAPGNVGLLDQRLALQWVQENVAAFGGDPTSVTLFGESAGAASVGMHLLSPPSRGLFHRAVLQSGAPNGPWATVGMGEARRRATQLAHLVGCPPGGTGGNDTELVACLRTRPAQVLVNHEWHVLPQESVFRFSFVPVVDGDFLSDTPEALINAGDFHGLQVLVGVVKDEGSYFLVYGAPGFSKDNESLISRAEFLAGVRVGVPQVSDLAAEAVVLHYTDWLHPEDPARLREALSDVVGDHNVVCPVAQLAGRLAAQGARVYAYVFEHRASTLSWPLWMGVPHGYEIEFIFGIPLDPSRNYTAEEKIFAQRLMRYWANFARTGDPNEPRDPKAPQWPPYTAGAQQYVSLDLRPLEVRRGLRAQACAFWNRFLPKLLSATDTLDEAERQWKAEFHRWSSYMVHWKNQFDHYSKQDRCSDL
Sequence of Butyrylcholinesterase (Rattus norvegicus) (Q9JKC1 as listed by the source): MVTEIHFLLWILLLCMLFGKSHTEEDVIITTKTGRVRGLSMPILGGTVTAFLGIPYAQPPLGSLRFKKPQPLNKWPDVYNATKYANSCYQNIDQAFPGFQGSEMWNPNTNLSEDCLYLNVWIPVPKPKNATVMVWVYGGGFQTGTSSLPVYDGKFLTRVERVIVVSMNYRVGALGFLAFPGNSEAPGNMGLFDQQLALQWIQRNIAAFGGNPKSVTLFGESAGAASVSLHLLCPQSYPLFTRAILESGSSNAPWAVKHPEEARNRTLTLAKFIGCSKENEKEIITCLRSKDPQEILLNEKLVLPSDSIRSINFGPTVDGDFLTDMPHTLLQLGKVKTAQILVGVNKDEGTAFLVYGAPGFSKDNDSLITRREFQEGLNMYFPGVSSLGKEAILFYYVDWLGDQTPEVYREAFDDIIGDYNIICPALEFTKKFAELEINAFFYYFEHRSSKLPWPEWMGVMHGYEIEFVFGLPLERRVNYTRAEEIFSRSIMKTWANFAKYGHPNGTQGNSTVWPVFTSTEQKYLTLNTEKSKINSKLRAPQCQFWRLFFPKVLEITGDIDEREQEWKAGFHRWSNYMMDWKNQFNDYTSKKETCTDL

CCN(CCCCOc1ccc(-c2coc3cc(OCCCCN(CC)Cc4ccccc4OC)cc(O)c3c2=O)cc1)Cc1ccccc1OC
IC50 [1]: 0.14 µM
Activity [2]: Dose-dependent effect
IC50 [3]: 0.35 µM
Activity [4]: 0.3
Ki [5]: 0.14 µM
inhibition [6]: Dose-dependent effect
inhibition [7]: Dose-dependent effect
IC50 [8]: 0.09 µM
Activity [9]: 72.1%
inhibition [10]: 77.8%
inhibition [11]: 35%
inhibition [12]: 20%
